Experimental data from ChEMBL document CHEMBL4190287, “Identification of Antiangiogenic Potential and Cellular Mechanisms of Napyradiomycin A1 Isolated from the Marine-Derived Streptomyces sp. YP127” (J Nat Prod, 2017).
Activity calls are given as the source filed them. The rule behind the calls is not given here.

How the values were obtained:
HUVEC [1] = experiment: Induction of cellular permeability in HUVEC at 20 uM by Transwell assay; format: functional, cell-based; conditions: Homo sapiens, TDE = time-dependent effect
Summary of the method: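 HUVECs (5 × 10^5 cells/well) grown 48 h on gelatin-coated Transwell inserts, then exposed to compound a further 48 h; 1 mg/mL FITC-dextran added to upper chamber and fluorescence transferred to lower chamber read on plate reader.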

HUVEC [2] = experiment: Antiinvasive activity in HUVEC assessed as inhibition of VEGF-induced cell invasion at 20 uM measured every 3 hrs for 24 hrs relative to control; format: functional, Homo sapiens; parameters: scale not given: the % may be the effect or the level left
Summary of the method: (§1)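 Wound made in HUVEC monolayer (1 × 10^5 cells/well, grown overnight) with pin wounding device, washed with PBS; growth-factor-reduced basement membrane matrix overlaid on wound, compound-containing medium added. Tip cells at invasive front counted after 24 and 48 h of treatment versus control, live-cell imaging.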

HUVEC [3] = experiment: Antiproliferative activity against HUVEC after 72 hrs by Celltiter-Glo luminescent cell viability assay; format: functional; conditions: Homo sapiens
Summary of the method: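 HUVECs seeded 2.5 × 10^3 per well, treated with compound at different concentrations; confluency imaged every 6 h over 72 h. At 72 h viable cells measured by CellTiter-Glo luminescence; GI50 calculated.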

HUVEC [4] = experiment: Antiinvasive activity in HUVEC assessed as inhibition of VEGF-induced cell invasion at 20 uM measured every 3 hrs for 48 hrs relative to control; format: functional, Homo sapiens; parameters: scale not given: the % may be the effect or the level left; summary of the method: as §1
HUVEC [5] = experiment: Downregulation of VE-cadherin expression in HUVEC at 20 uM by Western blot method; format: functional, cell-based; conditions: Homo sapiens, TDE = time-dependent effect
Summary of the method: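 HUVEC lysates in RIPA buffer with protease inhibitors, separated on 4–12% SDS gradient gel, transferred to PVDF, probed with anti-VE-cadherin and anti-GAPDH, HRP secondary, ECL detection.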

HUVEC [6] = experiment: Downregulation of PECAM1 expression in HUVEC at 20 uM after 24 to 48 hrs by Western blot method; format: functional, cell-based; conditions: Homo sapiens
HUVEC [7] = experiment: Downregulation of VE-cadherin mRNA level in HUVEC at 20 uM after 48 hrs by qRT-PCR method relative to control; format: functional, Homo sapiens
HUVEC [8] = experiment: Downregulation of PECAM1 mRNA level in HUVEC at 20 uM after 48 hrs by qRT-PCR method relative to control; format: functional, Homo sapiens
HUVEC [9] = experiment: Antiproliferative activity against HUVEC assessed as inhibition of Ki67 expression at 20 uM after 24 hrs by immunofluorescent microscopic analysis; format: functional, cell-based; conditions: Homo sapiens
Summary of the method: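 HUVECs seeded 4 × 10^4 per well on gelatin, treated 24 h; fixed 4% paraformaldehyde 10 min, permeabilized 0.1% Triton X-100 10 min, blocked 10% normal horse serum 1 h RT, anti-Ki-67 1 h, Cy3 secondary, DAPI nuclear stain; fluorescence microscopy.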

[10] = Antiproliferative activity against human BJ6 cells at 0.2 to 20 uM after 72 hrs by IncuCyte live imaging
HUVEC [11] = experiment: Cytotoxicity against HUVEC assessed as cell death at 20 uM after 24 hrs by YOYO-1 Iodide staining based fluorescence assay; conditions: human
HUVEC [12] = experiment: Antiangiogenic activity in HUVEC assessed as inhibition of VEGF-induced tube formation after 24 hrs by calcein-AM dye based fluorescence assay; format: functional, cell-based; conditions: Homo sapiens
Summary of the method: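 HUVECs (passage 6–8) seeded at 6 × 10^4 cells on growth-factor-reduced Matrigel, incubated 24 h with compound at various concentrations plus 10 ng/mL recombinant human VEGF; stained 2 μg/mL Calcein AM 20 min, 37 °C, imaged. Tubes with three branch points counted; three independent experiments, mean tube numbers; IC50 from concentration–response.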

HUVEC [13] = experiment: Downregulation of PECAM1 mRNA level in HUVEC at 20 uM after 24 hrs by qRT-PCR method relative to control; format: functional, Homo sapiens
HUVEC [14] = experiment: Downregulation of VE-cadherin mRNA level in HUVEC at 20 uM after 24 hrs by qRT-PCR method relative to control; format: functional, Homo sapiens
Summary of the method: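 Total RNA from compound- or DMSO-treated HUVECs (24 h) extracted, cDNA made, VE-cadherin mRNA quantified by real-time PCR relative to control.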

HUVEC [15] = experiment: Antimigratory activity against VEGF-stimulated HUVEC at 20 uM after 24 hrs by scratch wound-healing assay; format: functional, cell-based; conditions: Homo sapiens
Summary of the method: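 HUVECs plated at 1 × 10^5 cells/well, grown overnight, wounded with pin device, washed twice with PBS; medium with 10 ng/mL VEGF plus compound or DMSO added. Live-cell images every 3 h for 24 h; wound confluence (cell density in wound area, %) computed by imaging algorithm.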

## CC(C)=CCC/C(C)=C/C[C@@]12OC(C)(C)[C@H](Cl)C[C@]1(Cl)C(=O)c1c(O)cc(O)cc1C2=O
HUVEC [1]
  Activity: Tde
HUVEC [2]
  Activity: 43%
HUVEC [3]
  GI50: 27.6 µM
HUVEC [4]
  Activity: 52%
HUVEC [5]
  Activity: Tde
HUVEC [6]
  Activity: inactive
HUVEC [7]
  Activity: 94%
HUVEC [8]
  Activity: 70%
HUVEC [9]
  inhibition: Active
[10]
  Activity: Non-Toxic
HUVEC [11]
  Activity: Non-Toxic
HUVEC [12]
  IC50: 10 µM
HUVEC [13]
  Activity: 53%
HUVEC [14]
  Activity: 76%
HUVEC [15]
  Activity: Active
